Here are results for 15 compounds from ChEMBL document CHEMBL1138562, “2,3-Disubstituted-1,4-naphthoquinones, 12H-benzo[b]phenothiazine-6,11-diones and related compounds: synthesis and biological evaluation as potential antiproliferative and antifungal agents” (2009).

In test [1] the test system is HeLa. Briefly: Antiproliferative activity against human HeLa cells at 20 uM after 24 hrs by sulforhodamine B assay. In kind it is functional. The method, boiled down: (§1)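 HeLa cells grown in Eagle's MEM with 10% FBS at 37 °C under 5% CO2. Seeded at 1 × 10⁵ cells/mL and medium replaced after 24 h. Compounds added from DMSO stocks (final DMSO below 0.1%; DMSO vehicle as control) for one cell cycle (24 h). Cells stained with 0.4% sulforhodamine B and protein-bound dye read at 560 nm.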
Background: In SRB staining, fixed cells bind dye roughly in proportion to their protein.

The test system of test [2] is HeLa. Briefly: Antiproliferative activity against human HeLa cells at 5 uM after 24 hrs by sulforhodamine B assay. In kind it is functional. The gist of the method: as §1
The subject of test [3] is HeLa. Kind of test: Antiproliferative activity against human HeLa cells at 1 uM after 24 hrs by sulforhodamine B assay. The class given is functional. The gist of the method:
as §1

Test [4] relates to HeLa. Kind of test: Induction of apoptosis in human HeLa cells at 5 uM after 24 hrs by annexin 5-propidium iodide staining mathod. The class given is functional, cell-based. The gist of the method: (§2)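 HeLa cells grown on coverslips at 5 × 10⁴ cells/mL and incubated 24 h with 5 µM compound. Stained with FITC-Annexin V (early apoptosis) and propidium iodide (late apoptosis/necrosis) using a kit. Imaged by DIC for morphology and by fluorescence.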

For test [5], the system named is HeLa. Kind of test: Induction of apoptosis in human HeLa cells assessed as morphological changes at 5 uM after 24 hrs by differential interference contrast microscopy. In kind it is functional, cell-based. The method, boiled down:
as §2

Test [6] concerns HeLa. Kind of test: Induction of apoptosis in human HeLa cells assessed as cell population at mitosis at 5 uM after 24 hrs. In kind it is functional. The method, boiled down: (§3)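 HeLa cells grown on coverslips and exposed 24 h to compound (5, 10, 20 µM or none). Microtubules stained with mouse anti-α-tubulin and FITC anti-mouse IgG, chromosomes with DAPI. Mitotic cells scored by fluorescence microscopy.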

In test [7] the test system is HeLa. Kind of test: Induction of apoptosis in human HeLa cells assessed as cell population at mitosis at 10 uM after 24 hrs. In kind it is functional. The gist of the method:
as §3

The subject of test [8] is HeLa. Briefly: Induction of apoptosis in human HeLa cells assessed as cell population at mitosis at 20 uM after 24 hrs. In kind it is functional. The gist of the method: as §3
Another test has as its system Candida albicans. Kind of test: Antifungal activity against Candida albicans after 48 hrs by micro broth dilution method. The class given is functional. The method, boiled down:
(§4)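 Micro broth dilution per NCCLS in RPMI 1640 buffered with MOPS. Inoculum 1-5 × 10³ cells/mL. Plates kept in a moist chamber at 35 °C. Absorbance read at 492 nm after 48 h (C. albicans, C. parapsilosis), 72 h (A. fumigatus, S. schenckii, C. neoformans) or 96 h (T. mentagrophytes). MIC taken as 90% growth inhibition versus control.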
(In general: Dilution methods test growth across graded concentrations, often in twofold steps.)

The next test relates to Cryptococcus neoformans. Kind of test: Antifungal activity against Cryptococcus neoformans after 72 hrs by micro broth dilution method. In kind it is functional. The method, boiled down: as §4
Another test deals with Sporothrix schenckii. Kind of test: Antifungal activity against Sporothrix schenckii after 72 hrs by micro broth dilution method. In kind it is functional. The gist of the method:
as §4

In test [9] the test system is Trichophyton mentagrophytes. Briefly: Antifungal activity against Trichophyton mentagrophytes after 96 hrs by micro broth dilution method. In kind it is functional. The method, boiled down:
as §4

For the next test, the system named is Aspergillus fumigatus. Briefly: Antifungal activity against Aspergillus fumigatus after 72 hrs by micro broth dilution method. The class given is functional. The method, boiled down:
as §4

The test system of another test is Candida parapsilosis. Kind of test: Antifungal activity against Candida parapsilosis ATCC 22019 after 48 hrs by micro broth dilution method. In kind it is functional. To be noted: Lodderomyces parapsilosis, ATCC 22019, 48 h. The method, boiled down: as §4
Test [10] relates to HeLa. Briefly: Antiproliferative activity against human HeLa cells at 34 uM after 24 hrs by sulforhodamine B assay. The class given is functional.
The subject of test [11] is HeLa. Kind of test: Induction of apoptosis in human HeLa cells assessed as blockade of cell cycle progression at mitosis after 24 hrs. The class given is functional, cell-based. The method, boiled down:
as §3

In brackets after ≈: the same amount, converted by molar mass. Activity calls are given as the source filed them. No cut-off for these calls is given here.

As for `COc1cccc(SC2=C(Sc3cccc(OC)c3)C(=O)c3ccccc3C2=O)c1`, 20 µM produced 100% inhibition in the test on HeLa [1]. Further, in the test on HeLa [2], the inhibition (in general, the percentage by which the read-out fell short of the control) at 5 µM was 76%. The inhibition at 1 µM in the test on HeLa [3] came to 64%. Moreover, the result in the test with HeLa [4] and in the test on HeLa [5] was Active. Moreover, the Activity was 3.5% in the test on HeLa [6], 3.8% in the test with HeLa [7] and 4.2% in the test with HeLa [8]. Further, the MIC (in general, the lowest concentration that inhibits growth of the organism) in the test on Candida albicans is more than 50 µg/mL; with Cryptococcus neoformans, more than 50 µg/mL; against Sporothrix schenckii, more than 50 µg/mL; in test [9], 50 µg/mL (≈ 115 µM); against Aspergillus fumigatus it was more than 50 µg/mL; in the test with Candida parapsilosis it was more than 50 µg/mL.
For `COc1ccc2c(c1OC)C(=O)O[C@@H]2[C@H]1c2c(cc3c(c2OC)OCO3)CCN1C` [NOSCAPINE], in the test with HeLa [10], the inhibition at 34 µM worked out at 50%.
`OC(Cn1cncn1)(Cn1cncn1)c1ccc(F)cc1F` [FLUCONAZOLE]: the MIC against Candida albicans was 1 µg/mL (≈ 3.27 µM); with Cryptococcus neoformans, 1 µg/mL (≈ 3.27 µM); in the test with Sporothrix schenckii, 2 µg/mL (≈ 6.53 µM); in test [9], 0.5 µg/mL (≈ 1.63 µM); against Aspergillus fumigatus, 2 µg/mL (≈ 6.53 µM); against Candida parapsilosis it was 2 µg/mL (≈ 6.53 µM).
The compound `O=C1C(Sc2ccccc2)=C(Sc2ccccc2)C(=O)c2ccccc21` yielded an inhibition at 20 µM in the test on HeLa [1] of 100%. The compound also returned an inhibition at 5 µM in the test on HeLa [2] of 60%. Moreover, in the test with HeLa [3], testing at 1 µM gave an inhibition of 51%. Further, the result in the test on HeLa [4] and in the test on HeLa [5] was Active. Further, in the test with HeLa [11], the outcome was inactive. In addition, the MIC with Candida albicans was more than 50 µg/mL; with Cryptococcus neoformans, more than 50 µg/mL; with Sporothrix schenckii, 50 µg/mL (≈ 134 µM); in test [9], more than 50 µg/mL; in the test with Aspergillus fumigatus it was more than 50 µg/mL; with Candida parapsilosis, more than 50 µg/mL.
Take `O=C1C(Cl)=C(Sc2cccc3ccccc23)C(=O)c2ccccc21`: at 20 µM the inhibition in the test with HeLa [1] was 69%. Further, in the test with HeLa [2], 5 µM produced 22% inhibition. Also, the inhibition at 1 µM in the test on HeLa [3] is 0%. The MIC stood at 50 µg/mL (≈ 143 µM) with Candida albicans; 50 µg/mL (≈ 143 µM) against Cryptococcus neoformans; 6.25 µg/mL (≈ 17.8 µM) in the test on Sporothrix schenckii; 6.25 µg/mL (≈ 17.8 µM) in test [9]; 50 µg/mL (≈ 143 µM) in the test on Aspergillus fumigatus; 50 µg/mL (≈ 143 µM) in the test on Candida parapsilosis.
For the compound `Clc1ccc(COC(Cn2ccnc2)c2ccc(Cl)cc2Cl)c(Cl)c1` (stereo not given) [MICONAZOLE], the MIC was 25 µg/mL (≈ 60.1 µM) against Candida albicans, 12.5 µg/mL (≈ 30 µM) against Cryptococcus neoformans, less than 0.78 µg/mL in [9] and 12.5 µg/mL (≈ 30 µM) against Aspergillus fumigatus.
The compound `O=c1c2[nH]c3ccccc3sc=2c(=O)c2ccccc12` displayed an inhibition at 20 µM with HeLa [1] of 42%. In addition, in the test with HeLa [2], the inhibition at 5 µM is 6.5%. Also, the inhibition at 1 µM in the test on HeLa [3] came to 5.5%. Further, the MIC is more than 50 µg/mL against Candida albicans; more than 50 µg/mL in the test with Cryptococcus neoformans; 50 µg/mL (≈ 179 µM) with Sporothrix schenckii; more than 50 µg/mL in [9]; more than 50 µg/mL with Aspergillus fumigatus; more than 50 µg/mL with Candida parapsilosis.
The compound `COc1ccc2[nH]c3c(=O)c4ccccc4c(=O)c=3sc2c1` gave an inhibition at 20 µM in the test on HeLa [1] of 77%. The same compound yielded an inhibition at 5 µM with HeLa [2] of 20%. For the same compound, testing at 1 µM in the test with HeLa [3] gave an inhibition of 8.5%. In addition, the MIC against Candida albicans was more than 50 µg/mL; against Cryptococcus neoformans, more than 50 µg/mL; in the test on Sporothrix schenckii it was more than 50 µg/mL; in test [9], 50 µg/mL (≈ 162 µM); in the test with Aspergillus fumigatus it was more than 50 µg/mL; in the test with Candida parapsilosis, more than 50 µg/mL.
`O=c1c2[nH]c3ccc4ccccc4c3sc=2c(=O)c2ccccc12` had an inhibition at 20 µM in the test on HeLa [1] of 42%. The same compound registered an inhibition at 5 µM in the test on HeLa [2] of 19%. Besides, at 1 µM the inhibition in the test on HeLa [3] was 12%. Besides, the MIC is more than 50 µg/mL against Candida albicans; more than 50 µg/mL against Cryptococcus neoformans; 50 µg/mL (≈ 152 µM) with Sporothrix schenckii; more than 50 µg/mL in [9]; more than 50 µg/mL in the test on Aspergillus fumigatus; more than 50 µg/mL in the test on Candida parapsilosis.
In the case of `C[C@@H]1[C@H](O)[C@@H](C)/C=C/C=C/C=C/C=C/C=C/C=C/C=C/[C@H](O[C@@H]2O[C@H](C)[C@@H](O)[C@H](N)[C@@H]2O)C[C@@H]2O[C@](O)(C[C@@H](O)C[C@@H](O)[C@H](O)CC[C@@H](O)C[C@@H](O)CC(=O)O[C@H]1C)C[C@H](O)[C@H]2C(=O)O` [AMPHOTERICIN B], the MIC in the test on Candida albicans came to 0.39 µg/mL (≈ 0.422 µM); against Cryptococcus neoformans, 0.78 µg/mL (≈ 0.844 µM); in [9], 1.56 µg/mL (≈ 1.69 µM).
`O=C1C(Cl)=C(Cl)C(=O)c2ccccc21` [Dichlon] showed an inhibition at 20 µM with HeLa [1] of 49%. In addition, at 5 µM the inhibition with HeLa [2] was 43%. In the test on HeLa [3], at 1 µM the inhibition was 28%. The MIC was found to be 0.78 µg/mL (≈ 3.44 µM) against Candida albicans; 3.12 µg/mL (≈ 13.7 µM) against Cryptococcus neoformans; 0.78 µg/mL (≈ 3.44 µM) in the test on Sporothrix schenckii; 1.56 µg/mL (≈ 6.87 µM) in test [9]; 1.56 µg/mL (≈ 6.87 µM) in the test on Aspergillus fumigatus; 1.56 µg/mL (≈ 6.87 µM) against Candida parapsilosis.
With `COc1cccc(SC2=C(Cl)C(=O)c3ccccc3C2=O)c1`, the inhibition at 20 µM in the test on HeLa [1] amounted to 74%. This compound also returned an inhibition at 5 µM with HeLa [2] of 48%. The compound also showed an inhibition at 1 µM in the test with HeLa [3] of 39%. Moreover, the MIC against Candida albicans was 25 µg/mL (≈ 75.6 µM); against Cryptococcus neoformans it was 25 µg/mL (≈ 75.6 µM); against Sporothrix schenckii, 3.12 µg/mL (≈ 9.43 µM); in test [9], 3.12 µg/mL (≈ 9.43 µM); with Aspergillus fumigatus, 25 µg/mL (≈ 75.6 µM); against Candida parapsilosis it was 25 µg/mL (≈ 75.6 µM).
In the test on HeLa [1], `O=C1C(Sc2cccc3ccccc23)=C(Sc2cccc3ccccc23)C(=O)c2ccccc21` showed an inhibition at 20 µM of 46%. Further, in the test on HeLa [2], the inhibition at 5 µM came out at 30%. The same compound had an inhibition at 1 µM in the test with HeLa [3] of 22%. In addition, the MIC (against Candida albicans; in the test with Cryptococcus neoformans; against Sporothrix schenckii; in test [9]; in the test with Aspergillus fumigatus; in the test with Candida parapsilosis) was more than 50 µg/mL throughout.
Take NYSTATIN: the MIC with Candida albicans came out at 7.8 µg/mL; in the test on Cryptococcus neoformans it was 3.5 µg/mL; against Sporothrix schenckii, 13.2 µg/mL.
For `O=C1C(Cl)=C(Sc2ccccc2)C(=O)c2ccccc21`, the inhibition at 20 µM in the test on HeLa [1] stood at 73%. Further, the inhibition at 5 µM in the test with HeLa [2] stood at 29%. The inhibition at 1 µM with HeLa [3] was determined as 15%. Besides, the MIC came out at 6.25 µg/mL (≈ 20.8 µM) in the test with Candida albicans; 6.25 µg/mL (≈ 20.8 µM) with Cryptococcus neoformans; 1.56 µg/mL (≈ 5.19 µM) with Sporothrix schenckii; 1.56 µg/mL (≈ 5.19 µM) in test [9]; 12.5 µg/mL (≈ 41.6 µM) with Aspergillus fumigatus; 6.25 µg/mL (≈ 20.8 µM) against Candida parapsilosis.
